In assay [1] the target is T1, Hypoxia inducible factors; HIF-1-alpha, HIF-2-alpha (Homo sapiens, UniProt Q16665+Q99814). In words: Inhibition of Serine/threonine-protein kinase mTOR complex 1-mediated HIF1alpha RNA translation in human MCF7 cells pretreated for 1 hr prior to metabolic labeling by SDS-PAGE analysis. It is filed as cell-based. The method, boiled down: (§1)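 MCF7 cells held 1 h in DMEM without L-glutamine, cysteine and methionine, with 10% dialysed FCS and 2 mM glutamine. Then pretreated 1 h with compound, cycloheximide 10 μg/mL or DMSO, and labelled 2 h with [35S] amino acids (0.75 MBq/mL) plus CoCl2 100 μM. RIPA lysates immunoprecipitated overnight at 4 °C with anti-HIF1α or isotype IgG; SDS-PAGE, phosphorimaging. Three independent experiments.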

Assay [2] deals with MEF. Put plainly: Inhibition of mTORC1 in MEF cells assessed as reduction of p70S6K phosphorylation at threonine 389 at 2.5 to 5 uM after 3 hrs by immunoblotting analysis. The assay is classed as cell-based. The conditions noted are these: Mus musculus. The essentials: (§2)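 PTEN+/+ and PTEN−/− MEFs exposed to a concentration series, DMSO or nothing for 3 h. Immunoblots for phospho-p70 S6K T389, total p70 S6K and β-actin.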
On the technique in general: In western blotting, separated proteins are transferred to a membrane and probed.

Assay [3] has as its system MEF. In words: Inhibition of growth in wild type MEF cells after 6 days. It is filed as functional, cell-based. The following applies: Mus musculus, 144 h. The essentials: (§3)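 Growth assay: p53−/−TSC2−/− and control MEFs plated at 1000 cells/well and treated next day with compound, DMSO or nothing. After 6 days relative cell number read by CellTiter 96 AQueous One, expressed as % of untreated. IC50 from curve fit; mean ± SD of three independent experiments.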

In assay [4] the target is Mitogen-activated protein kinase; ERK1/ERK2 (Homo sapiens) (UniProt P27361+P28482). In words: Induction of ERK1/2 phosphorylation at threonine 202/tyrosine 204 in human MCF7 cells after 3 hrs by immunoblotting analysis. It is filed as cell-based.
For assay [5], the target named is T2, mTORC1 (Homo sapiens) (UniProt P42345+Q8N122+Q9BVC4). Put plainly: Inhibition of mTORC1 in human MCF7 cells assessed as reduction of p70S6K phosphorylation at 20 uM after 15 mins by immunoblotting analysis. The assay is classed as cell-based. The essentials:
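MCF7 cells exposed to 20 μM compound or DMSO over a time course; p70 S6K phosphorylation read by immunoblotting.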

Assay [6] has as its target T2, mTORC1 (Homo sapiens). Put plainly: Inhibition of mTORC1 in human MCF7 cells assessed as reduction of 4E-BP1 phosphorylation after 3 hrs by immunoblotting analysis. The assay is classed as cell-based. The essentials:
(§4)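 MCF7 cells exposed to a concentration series, DMSO or nothing for 3 h, then immunoblotted. Repeated measures ANOVA with Tukey's test.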

The subject of assay [7] is MEF. Put plainly: Effect on mTORC2 in p53-/-TSC2+/+ MEF cells assessed as Akt phosphorylation at serine 473 after 3 hrs by immunoblotting analysis. The assay is classed as cell-based. The conditions noted are these: Mus musculus. The essentials:
(§5)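 p53−/−TSC2+/+ and p53−/−TSC2−/− MEFs in standard serum-containing medium exposed to compound, DMSO (matched to 20 μM) or nothing for 3 h. Immunoblots probed for phospho-AKT S473, total AKT, phospho-NDRG1 T346 and total NDRG1, with HSC70 as loading control.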

For assay [8], the system named is MCF7. Put plainly: Inhibition of Akt phosphorylation at threonine 308 in human MCF7 cells at 20 uM after 4 hrs by immunoblotting analysis. The assay is classed as cell-based. The method, boiled down: (§6)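 MCF7 cells given 20 μM compound or DMSO for up to 4 h. Immunoblots for phospho-AKT T308, phospho-AKT S473, total AKT and β-actin. Phospho signals normalised to total AKT; total AKT normalised to β-actin. Mean ± SD of three independent experiments; repeated measures ANOVA with Tukey's test.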

Assay [9] concerns MCF7. In words: Induction of Akt phosphorylation at threonine 308 in human MCF7 cells after 4 hrs by immunoblotting analysis relative to total Akt. The assay is classed as cell-based. The essentials:
as §6

Assay [10] deals with MEF. In words: Inhibition of mTORC1 in p53-/-TSC+/+ MEF cells assessed as reduction of p70S6K phosphorylation after 3 hrs by immunoblotting analysis. The assay is classed as cell-based. The conditions noted are these: Mus musculus. The method, boiled down: (§7)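 p53−/−TSC2+/+ and p53−/−TSC2−/− MEFs in standard serum-containing medium exposed to a concentration series, DMSO (matched to 20 μM) or nothing for 3 h. Immunoblots for phospho-p70 S6K T389, total p70 S6K and β-actin. Mean ± SD of three independent experiments; ANOVA with Tukey's test within each line, t test between lines.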

Assay [11] concerns MEF. Put plainly: Inhibition of mTORC1 in PTEN-/- MEF cells assessed as reduction of p70S6K phosphorylation after 3 hrs by immunoblotting analysis. It is filed as cell-based. The conditions noted are these: Mus musculus. The method, boiled down:
as §2

Assay [12] has as its system MEF. Put plainly: Inhibition of growth in TSC2-deficient MEF cells after 6 days. The assay is classed as functional, cell-based. The following applies: Mus musculus, 144 h. The essentials: as §3
Assay [13] has as its target T2, mTORC1 (Homo sapiens). Put plainly: Inhibition of mTORC1 in human MCF7 cells assessed as reduction of p70S6K phosphorylation at threonine 389 after 3 hrs by immunoblotting analysis. It is filed as cell-based. The method, boiled down: as §4
For assay [14], the system named is MEF. In words: Increase in mTORC2 activity in p53-/-TSC2-/- MEF cells assessed as […] in NDRG1 phosphorylation at threonine 346 after 3 hrs by immunoblotting analysis. The assay is classed as cell-based. The conditions noted are these: Mus musculus. The essentials: as §5
Assay [15] concerns MEF. Put plainly: Increase in mTORC2 activity in p53-/-TSC2-/- MEF cells assessed as […] of Akt phosphorylation at serine 473 after 3 hrs by immunoblotting analysis. The assay is classed as cell-based. The following applies: Mus musculus. The method, boiled down:
as §5

Assay [16] addresses T1, Hypoxia inducible factors; HIF-1-alpha, HIF-2-alpha. Put plainly: Inhibition of Serine/threonine-protein kinase mTOR complex 1-mediated HIF1alpha RNA translation in human MCF7 cells at 20 uM pretreated for 1 hr prior to metabolic labeling by SDS-PAGE analysis. The assay is classed as cell-based. The method, boiled down:
as §1

The test system of assay [17] is MCF7. In words: Increase in mTORC2 activity in human MCF7 cells induction of Akt phosphorylation at serine 473 after 4 hrs by immunoblotting analysis. The assay is classed as cell-based. The essentials: as §6
Assay [18] has as its system MEF. Put plainly: Inhibition of mTORC1 in PTEN+/+ MEF cells assessed as reduction of p70S6K phosphorylation after 3 hrs by immunoblotting analysis. It is filed as cell-based. The following applies: Mus musculus. The essentials:
as §2

Assay [19] deals with MEF. Put plainly: Inhibition of mTORC1 in p53-/-TSC2+/+ MEF cells assessed as reduction of p70S6K phosphorylation at threonine 389 after 3 hrs by immunoblotting analysis. It is filed as cell-based. The conditions noted are these: Mus musculus. The essentials: as §7
The target in assay [20] is AMP-activated protein kinase, AMPK (Homo sapiens) (UniProt P54646+O43741+P54619+Q9UGJ0+Q9Y478+Q13131+Q9UGI9). Put plainly: Induction of AMPK phosphorylation at threonine 172 in human MCF7 cells after 3 hrs by immunoblotting analysis. The assay is classed as cell-based.
The test system of assay [21] is MEF. Put plainly: Inhibition of mTORC1 in p53-/-TSC2-/- MEF cells assessed as reduction of p70S6K phosphorylation at threonine 389 after 3 hrs by immunoblotting analysis. The assay is classed as cell-based. The conditions noted are these: Mus musculus. The method, boiled down:
as §7

For assay [22], the system named is MEF. In words: Effect on mTORC2 in p53-/-TSC2+/+ MEF cells assessed as as NDRG1 phosphorylation at threonine 346 after 3 hrs by immunoblotting analysis. It is filed as cell-based. The conditions noted are these: Mus musculus. The method, boiled down: as §5
For assay [23], the system named is MCF7. In words: Inhibition of HIF1alpha RNA translation in human MCF7 cells at 10 ug/mL pretreated for 1 hr prior to metabolic labeling by SDS-PAGE analysis. The assay is classed as functional, cell-based. The essentials:
as §1

This note sets out measurements from ChEMBL document CHEMBL2203241, “Natural product-derived antitumor compound phenethyl isothiocyanate inhibits mTORC1 activity via TSC2” (J Nat Prod, 2012).

Active and inactive are the calls of the source. The calls are words filed in the database; no cut-off is given here.

T2 sequence (Q8N122 whole entry, looked up, other chains not shown): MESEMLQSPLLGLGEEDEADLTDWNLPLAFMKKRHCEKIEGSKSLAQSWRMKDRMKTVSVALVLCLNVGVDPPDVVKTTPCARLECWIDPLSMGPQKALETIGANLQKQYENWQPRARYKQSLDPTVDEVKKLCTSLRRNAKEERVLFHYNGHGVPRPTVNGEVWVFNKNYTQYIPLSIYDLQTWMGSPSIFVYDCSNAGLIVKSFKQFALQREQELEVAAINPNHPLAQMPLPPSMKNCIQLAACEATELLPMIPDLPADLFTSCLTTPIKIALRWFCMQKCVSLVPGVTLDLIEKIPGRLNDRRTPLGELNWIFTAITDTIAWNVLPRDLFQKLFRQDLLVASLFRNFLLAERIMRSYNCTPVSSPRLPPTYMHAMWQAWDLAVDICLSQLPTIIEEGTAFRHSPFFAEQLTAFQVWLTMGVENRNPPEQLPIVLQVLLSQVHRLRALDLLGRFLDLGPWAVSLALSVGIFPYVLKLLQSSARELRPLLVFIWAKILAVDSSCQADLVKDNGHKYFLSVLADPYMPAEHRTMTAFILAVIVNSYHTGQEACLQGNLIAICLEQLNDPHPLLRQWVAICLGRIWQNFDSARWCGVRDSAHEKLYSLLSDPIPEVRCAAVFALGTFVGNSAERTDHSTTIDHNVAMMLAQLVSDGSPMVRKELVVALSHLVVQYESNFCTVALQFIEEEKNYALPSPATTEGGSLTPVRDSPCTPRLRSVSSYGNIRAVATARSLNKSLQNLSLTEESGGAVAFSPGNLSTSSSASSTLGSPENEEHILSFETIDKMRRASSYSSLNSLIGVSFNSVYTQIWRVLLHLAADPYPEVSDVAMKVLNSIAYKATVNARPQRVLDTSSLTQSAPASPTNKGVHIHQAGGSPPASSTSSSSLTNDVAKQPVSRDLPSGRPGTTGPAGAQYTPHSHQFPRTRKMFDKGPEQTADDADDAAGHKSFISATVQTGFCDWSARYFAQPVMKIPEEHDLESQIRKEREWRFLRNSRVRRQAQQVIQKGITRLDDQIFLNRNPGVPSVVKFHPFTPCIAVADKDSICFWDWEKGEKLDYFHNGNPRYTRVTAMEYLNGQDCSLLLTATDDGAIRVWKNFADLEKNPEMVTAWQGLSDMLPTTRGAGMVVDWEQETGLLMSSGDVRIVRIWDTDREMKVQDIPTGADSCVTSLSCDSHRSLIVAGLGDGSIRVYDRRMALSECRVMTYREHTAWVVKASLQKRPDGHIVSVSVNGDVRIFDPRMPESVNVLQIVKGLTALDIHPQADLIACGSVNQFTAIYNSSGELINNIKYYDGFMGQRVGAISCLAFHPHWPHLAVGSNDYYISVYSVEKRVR
T2 sequence (Q9BVC4 whole entry, looked up, other chains not shown): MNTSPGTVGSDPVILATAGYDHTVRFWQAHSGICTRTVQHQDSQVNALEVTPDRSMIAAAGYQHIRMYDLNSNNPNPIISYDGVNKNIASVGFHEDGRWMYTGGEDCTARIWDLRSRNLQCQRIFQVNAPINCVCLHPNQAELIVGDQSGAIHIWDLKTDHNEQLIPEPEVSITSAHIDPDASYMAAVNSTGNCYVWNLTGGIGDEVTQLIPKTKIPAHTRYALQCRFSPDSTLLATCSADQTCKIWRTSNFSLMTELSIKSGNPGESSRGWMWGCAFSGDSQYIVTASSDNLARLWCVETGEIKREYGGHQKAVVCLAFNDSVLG
Chain of Mitogen-activated protein kinase; ERK1/ERK2 (Homo sapiens) (P27361 whole entry, looked up): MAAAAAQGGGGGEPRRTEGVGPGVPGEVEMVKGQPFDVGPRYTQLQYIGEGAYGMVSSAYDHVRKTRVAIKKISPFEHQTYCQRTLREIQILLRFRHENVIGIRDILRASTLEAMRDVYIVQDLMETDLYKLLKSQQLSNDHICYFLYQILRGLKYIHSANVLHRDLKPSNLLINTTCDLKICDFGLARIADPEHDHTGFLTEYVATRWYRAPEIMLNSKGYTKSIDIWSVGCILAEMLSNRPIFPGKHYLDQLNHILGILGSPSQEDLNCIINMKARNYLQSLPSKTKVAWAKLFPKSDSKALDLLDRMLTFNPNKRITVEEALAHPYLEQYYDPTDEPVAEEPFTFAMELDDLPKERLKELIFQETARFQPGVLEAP
Chain of Mitogen-activated protein kinase; ERK1/ERK2 (Homo sapiens) (P28482 whole entry, looked up): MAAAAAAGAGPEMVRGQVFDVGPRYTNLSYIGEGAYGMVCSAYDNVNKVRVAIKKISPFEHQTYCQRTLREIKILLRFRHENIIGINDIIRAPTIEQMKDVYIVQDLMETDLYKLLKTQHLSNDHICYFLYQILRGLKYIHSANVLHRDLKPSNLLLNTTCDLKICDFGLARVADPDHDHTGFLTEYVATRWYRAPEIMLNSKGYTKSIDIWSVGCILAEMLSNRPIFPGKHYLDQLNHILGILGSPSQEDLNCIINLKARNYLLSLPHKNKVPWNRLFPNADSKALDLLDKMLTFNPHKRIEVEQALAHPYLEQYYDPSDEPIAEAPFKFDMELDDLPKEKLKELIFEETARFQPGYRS

As a reminder, the IC50 is the concentration that gives 50% inhibition. With `S=C=NCCc1ccccc1` [PHENETHYLISOTHIOCYANATE], the IC50 came out at 7.5 µM in [1], 4.7 µM in the assay with MEF [3] and 8 µM with MEF [12]. The inhibition entry in the assay on MEF [2], on mTORC1 (Homo sapiens) [5], on mTORC1 (Homo sapiens) [6], in the assay with MEF [10], with MEF [11] and at mTORC1 (Homo sapiens) [13] was “Active” throughout. Also, the inhibition result (in assay [16]; in the assay with MEF [18]; with MEF [19]) was “Active” in each case. For the same compound, the outcome (in [4]; with MEF [14]; in the assay with MEF [15]; with MCF7 [17]) was Active. Also, the outcome (in the assay with MEF [7]; in assay [20]; with MEF [22]) was inactive. Further, the inhibition entry in the assay with MCF7 [8] and in the assay with MEF [21] was “inactive” throughout. Moreover, the fold change (FC) in the assay with MCF7 [9] stood at 3.

For the compound `C[C@@H]1C[C@@H]([C@H](O)CC2CC(=O)NC(=O)C2)C(=O)[C@@H](C)C1`, the inhibition entry with MCF7 [23] is “Active”.
